{
  "source": "paper PMC6944222",
  "about": "(Toxicological Sciences, 2019)",
  "key": {"[1]": {"test": "IVIVE of total hepatic intrinsic clearance", "type": "in vitro ADME, human", "settings": "for Hepatic CLint_vivo: model estimated; for total CLint_vivo estimated with HLMs and cytosol (subcellular fraction): subcellular fraction-based IVIVE", "in_short": "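Pooled human liver microsomes and cytosol from 150 adults (75 male, 75 female). […] In vitro CLint was scaled to the in vivo hepatic value using microsomal or cytosolic protein content and liver weight. Enzyme ontogeny was expressed as a fraction of adult expression.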"}, "[2]": {"system": "expressed human CYP and CES enzymes", "type": "in vitro ADME", "settings": "for total in vivo CLint estimated with expressed enzymes: expressed enzyme-based IVIVE; for metabolism profile (enzymes responsible): human hepatic CYP and CES enzymes"}, "[3]": {"settings": "stated as known, no reference given; cited from earlier work"}, "[4]": {"settings": "ref Willemin et al. (2015); cited from earlier work"}},
  "data": [
    {"smiles": "Cc1c(COC(=O)[C@@H]2[C@H](/C=C(\\Cl)C(F)(F)F)C2(C)C)cccc1-c1ccccc1", "note": "(racemic) [Bifenthrin, bifenthrin]", "values": [
      {"measurement": "Hepatic CLint_vivo", "setting": "[1]; person five", "value": 58, "unit": "L/h"},
      {"measurement": "Hepatic CLint_vivo", "setting": "[1]; person four", "value": 36, "unit": "L/h"},
      {"measurement": "Hepatic CLint_vivo", "setting": "[1]; person one", "value": 10, "unit": "L/h"},
      {"measurement": "Hepatic CLint_vivo", "setting": "[1]; person six", "value": 67, "unit": "L/h"},
      {"measurement": "Hepatic CLint_vivo", "setting": "[1]; person three", "value": 16, "unit": "L/h"},
      {"measurement": "Hepatic CLint_vivo", "setting": "[1]; person two", "value": 5, "unit": "L/h"},
      {"measurement": "total in vivo CLint estimated with expressed enzymes", "setting": "[2]", "value": 145, "unit": "l/h/kg liver"},
      {"measurement": "metabolism profile (enzymes responsible)", "setting": "[2]", "value": "metabolized only by CYP enzymes"}
    ]},
    {"smiles": "CC1(C)[C@H](C(=O)O[C@H](C#N)c2cccc(Oc3ccccc3)c2)[C@@H]1C=C(Br)Br", "note": "[DLM, deltamethrin]", "values": [
      {"measurement": "Hepatic CLint_vivo", "setting": "[1]; person five", "value": 2066, "unit": "L/h"},
      {"measurement": "Hepatic CLint_vivo", "setting": "[1]; person four", "value": 1282, "unit": "L/h"},
      {"measurement": "Hepatic CLint_vivo", "setting": "[1]; person one", "value": 375, "unit": "L/h"},
      {"measurement": "Hepatic CLint_vivo", "setting": "[1]; person six", "value": 2417, "unit": "L/h"},
      {"measurement": "Hepatic CLint_vivo", "setting": "[1]; person three", "value": 565, "unit": "L/h"},
      {"measurement": "Hepatic CLint_vivo", "setting": "[1]; person two", "value": 224, "unit": "L/h"},
      {"measurement": "total CLint_vivo estimated with HLMs and cytosol (subcellular fraction)", "setting": "[1]", "value": "7,418 l/h/kg liver"},
      {"measurement": "total in vivo CLint estimated with expressed enzymes", "setting": "[2]", "value": "36,782 l/h/kg liver"},
      {"measurement": "log Kow", "setting": "[3]", "value": 4.61}
    ]},
    {"smiles": "CC1(C)[C@H](C(=O)OCc2cccc(Oc3ccccc3)c2)[C@@H]1C=C(Cl)Cl", "note": "[CPM, cis-permethrin]", "values": [
      {"measurement": "Hepatic CLint_vivo", "setting": "[1]; person five", "value": 186, "unit": "L/h"},
      {"measurement": "Hepatic CLint_vivo", "setting": "[1]; person four", "value": 115, "unit": "L/h"},
      {"measurement": "Hepatic CLint_vivo", "setting": "[1]; person one", "value": 34, "unit": "L/h"},
      {"measurement": "Hepatic CLint_vivo", "setting": "[1]; person six", "value": 217, "unit": "L/h"},
      {"measurement": "Hepatic CLint_vivo", "setting": "[1]; person three", "value": 51, "unit": "L/h"},
      {"measurement": "Hepatic CLint_vivo", "setting": "[1]; person two", "value": 20, "unit": "L/h"},
      {"measurement": "total CLint_vivo estimated with HLMs and cytosol (subcellular fraction)", "setting": "[1]", "value": "6,68 l/h/kg liver"},
      {"measurement": "contribution of CES enzymes to human hepatic metabolism", "setting": "[2]; IVIVE of expressed enzyme data", "value": "more than 70%"},
      {"measurement": "total in vivo CLint estimated with expressed enzymes", "setting": "[2]", "value": "70,481 l/h/kg liver"},
      {"measurement": "metabolism profile (enzymes responsible)", "setting": "[2]", "value": "metabolized by CYP and CES enzymes"},
      {"measurement": "log Kow", "setting": "[3]", "value": 6.1},
      {"measurement": "in vivo CLint in cryopreserved hepatocytes", "setting": "[4]", "value": 60, "unit": "l/h/kg liver"}
    ]}
  ]
}
